Sampled rows, rich in hits. Any-hit rate of the full collection: about 3.1%.
ADAM10 inh – human ADAM10 inhibitors, primary screen, biochemical, QFRET, HTS | Disintegrin and metalloproteinase domain-containing protein 10 (Homo sapiens), O14672 | recombinant ADAM10, EDANS/DABCYL FRET peptide cleavage, 3 h | inhibition, % at 7 µM | 0.62% of 370,000 active | AID 720582, 2013;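 active means inhibition above a per-campaign cutoff equal to the mean of compounds falling between control-based bounds plus 3 SD, cut at about 20% in these data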;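 further: 0% = DMSO wells while the 100% control is not disclosed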
Target sequence (O14672 214-748 limits assumed): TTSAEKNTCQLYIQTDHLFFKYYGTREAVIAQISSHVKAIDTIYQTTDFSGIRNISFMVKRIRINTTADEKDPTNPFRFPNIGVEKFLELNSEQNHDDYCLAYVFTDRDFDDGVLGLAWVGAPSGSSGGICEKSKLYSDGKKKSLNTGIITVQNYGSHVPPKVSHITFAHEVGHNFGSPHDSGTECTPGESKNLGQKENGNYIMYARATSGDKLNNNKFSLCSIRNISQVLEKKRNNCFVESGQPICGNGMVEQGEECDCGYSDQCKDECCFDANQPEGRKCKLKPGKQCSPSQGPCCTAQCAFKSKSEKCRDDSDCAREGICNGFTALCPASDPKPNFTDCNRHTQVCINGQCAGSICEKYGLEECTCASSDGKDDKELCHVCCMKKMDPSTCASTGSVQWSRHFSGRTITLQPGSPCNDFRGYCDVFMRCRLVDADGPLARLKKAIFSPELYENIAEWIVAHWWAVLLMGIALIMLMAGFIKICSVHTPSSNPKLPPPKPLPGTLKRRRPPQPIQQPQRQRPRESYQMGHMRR
V-ATPase pH – regulators of yeast V-ATPase proton pumping, primary screen, pHLuorin cytosolic pH fluorescence. S. cerevisiae. response, % at 10 µM. 0.37% of 350,000 active. AID 504577, 2011; in the data active means response mostly above about 7.3%, no sharp cut-off; inactive means mostly below about 5.4%; further: actives read high
MPTP block – mitochondrial permeability transition pore inhibitors, primary screen, biochemical, isolated mouse mitochondria, absorbance | Ca2+ swelling absorbance, 30 min | inhibition, % at 10 µM | 1.4% of 360,000 active | AID 602449, 2012;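 active means inhibition of 50% or more, scaled per plate between neutral and stimulator controls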;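 further: 0% = DMSO wells given calcium and 100% = 1 mM EGTA wells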
Lipid droplet – inhibitors of hepatocyte lipid droplet formation, primary screen, imaging, high-throughput imaging, BODIPY stain; inhibition, % at 6.5 µM; 0.4% of 240,000 active; AML12 mouse hepatocytes, oleate lipid droplets; AID 1656, 2009;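 active means lipid droplet intensity inhibited by at least 50%, with more than 500 cells counted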
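System: AML12 hepatocytes (mouse). Probe or stimulus: oleic acid at 100 µM to induce lipid droplet formation. Times: overnight treatment with compound plus oleate. Detection: Image-based BODIPY and DAPI two-channel analysis. Evaluation: percent inhibition of filter-corrected integrated lipid droplet intensity per well.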
ADAM17 inh – ADAM17 inhibitors, primary screen, biochemical, QFRET; Disintegrin and metalloproteinase domain-containing protein 17 (Homo sapiens), P78536; recombinant ADAM17, EDANS/DABCYL FRET peptide cleavage; inhibition, % at 6.95 µM; 0.83% of 370,000 active; AID 720648, 2013;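 active means inhibition above the mean of compounds lying between control limits plus 3 SD, set per campaign, cut at about 8.5% in these data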;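 further: 0% = DMSO-only wells as the low control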
aDG glyco act – activators of alpha-DG glycosylation, primary screen, uHTS, Pro5-aDG cells, AlphaScreen | activation, % at 10 µM | alpha-DG glycosylation AlphaScreen (IIH6); 0% Pro5, 100% B10-LARGE cell signal | 0.22% of 360,000 active;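 active means activation of at least 8% versus controls, or a plate z-score of at least 8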;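 further: Pro5 are CHO cells carrying HIG-tagged alpha-DG that lacks glycosylation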
Rh123 counter – fluorescence retest of MPTP screen hits in isolated mitochondria, single concentration | shares compounds with MPTP block | membrane potential, Rhodamine 123 fluorescence | inhibition, % at 10 µM | 78% of 5,000 active; in the data active means inhibition above about 22%;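 further: 0% = DMSO vehicle and 100% = positive control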
MPTP abs DR – mitochondrial permeability transition pore inhibitors, dose response, biochemical, absorbance, uHTS hits | shares compounds with MPTP block | isolated mitochondria swelling | IC50, µM | 58% of 780 active | AID 651561, 2012; in the data active means IC50 below about 20 µM
MPTP cs DR – fluorescent counter-screen in isolated mitochondria, dose response, counter-screen for MPTP inhibitor project, biochemical, fluorescence, uHTS hits. 49% of 780 active. IC50, µM. AID 651564, 2012. isolated mitochondria counterscreen, fluorescence read-out. shares compounds with MPTP block; in the data active means IC50 below about 80 µM
Numbers without * were called inactive; i = inactive; · = not tested or not shown.

SMILES	ADAM10 inh	V-ATPase pH	MPTP block	Lipid droplet	ADAM17 inh	aDG glyco act	Rh123 counter	others
CCC[C@H]1[C@@H](OC(=O)NCCc2ccccc2)CC[C@@]23CCCN2C(=O)CCC[C@@H]13	-10.2	·	·	·	-4.6	·	·
COc1ccc(-n2c(SCC(=O)NNC(=S)Nc3ccc(C)cc3)nnc2-c2ccccc2)cc1	8.3	·	·	·	2.0	·	·
Cc1ccc(CN=Cc2[nH]c3ccc(Br)c(Cl)c3c2O)cc1	4.2	-1.9	69.1*	-17.9	-0.2	3.9*	-1.6
Cc1ccc(C2=NC(=O)/C(=C/c3cc(O)c(O)c(Br)c3)S2)cc1	1.2	-1.9	114.1*	15.6	0.9	-0.1	36.1*
COCCCN1C(=O)[C@H](CC(=O)NCc2cccc(C(F)(F)F)c2)[C@]2(C(=O)OC)CCCCC=C12	-5.6	·	·	·	-4.8	·	·
Cc1cccc(NC(=O)c2ccccc2OCC(=O)N2CCOCC2)c1C	1.4	2.2	0.6	2.4	1.7	-0.1	·
Cc1csc2ncnc(N3CCN(C(=O)Nc4ccc(OC(F)(F)F)cc4)CC3)c12	-6.5	1.7	89.9*	1.4	4.0	0.7	89.3*
CCCCCCCCn1c2c(c(=N)c3ccccc31)CCC2	-27.9	-1.0	33.0	-166.9	-14.0	4.5	·
O=C(O)c1cccc(NC(=O)c2ccccc2NC(=O)c2cccc([N+](=O)[O-])c2)c1	-1.5	6.4	0.4	1.4	1.5	0.8	·
COc1ccc(-n2c(SCC(=O)Nc3ccc(S(=O)(=O)Nc4nccs4)cc3)nnc2-c2ccco2)cc1	6.8	·	·	·	4.9	·	·
Fc1nc(F)c(F)c(NCCCNc2c(F)c(F)nc(F)c2F)c1F	8.5	0.1	92.6*	-13.4	2.0	4.0	94.5*
COC(=O)[C@]12C[C@H](CC(=O)N3CCC(c4ccccc4)CC3)C(=O)N(Cc3ccc(Cl)cc3Cl)C1=C[C@H](C(C)C)O[C@@H]2C1CC1	-8.3	·	·	·	-5.9	·	·
O=C(Nc1ccc2c(c1)OCCO2)c1ccc(Cl)c(Cl)c1	7.8	0.6	0.1	7.8	1.7	0.2	·
Fc1ccc(NC(=S)Nc2cccc3ccccc23)cc1F	-233.6	-0.2	81.3*	-2.8	-83.2	0.2	98.0*
CC1CCc2nc(NC(=O)CN3CCN(Cc4ccc5c(c4)OCO5)CC3)sc2C1 (stereo unspecified)	4.3	2.5	56.5*	1.4	0.4	-0.1	6.9	MPTP abs DR=i;MPTP cs DR=46.1*
CCC(C)N(c1nc(C)nc2c1nnn2Cc1ccccc1)C(C)CC (stereo unspecified)	2.7	·	·	·	-0.2	·	·
O=C1C(=O)c2ccccc2C(O)=C1C1CCC(c2ccc(Cl)cc2)CC1 (stereo unspecified)	-3.5	2.6	101.8*	·	-2.8	-0.3	92.9*
C/C(CC(=O)Nc1ccc2ccccc2c1)=N\NC(=O)c1cnccn1	-2.2	-3.1	-0.1	3.6	4.8	-0.1	·
Clc1ccc2nc(CNc3nc(N4CCOCC4)nc4c3ncn4-c3ccsc3)[nH]c2c1	-14.0	·	·	·	-4.9	·	·
O=C(NNc1nc2c(F)cccc2s1)c1ccc(F)cc1	-3.2	-2.9	66.0*	-4.5	0.2	-0.6	90.0*
Cc1cc(Cl)ccc1Oc1ccccc1C(=O)CC#N	7.8	3.4	66.2*	2.3	-0.8	-0.2	74.7*
O=C(c1ccccc1)c1ccc(Cn2cc(-c3ccccc3)nn2)cc1	14.5	-2.9	84.6*	2.9	5.6	4.5*	98.8*
O=[N+]([O-])c1cc(Br)c(O)c(/C=N/Nc2nnnn2-c2cccc3ccccc23)c1	11.1	-1.4	56.0*	18.7	0.7	-0.2	34.1*
CCCC[C@H]1C2CC(OC(=O)Nc3ccc(C(F)(F)F)cc3)C(C2)[C@H]2CCCCN21 (stereo partly specified)	-7.3	·	·	·	-7.7	·	·
COc1ccc(NC(=O)C23CC4CC(C2)CC(c2ccc(C)cc2)(C4)C3)cc1	6.1	1.6	60.0*	-3.6	0.7	0.3	20.7*
SMILES	ADAM10 inh	V-ATPase pH	MPTP block	Lipid droplet	ADAM17 inh	aDG glyco act	Rh123 counter	others
O=C1c2cccc3cccc(c23)C(=O)N1CC1CCN(CC(O)COCc2ccc3c(c2)OCO3)CC1 (stereo unspecified)	-216.1	2.6	55.6*	-40.9	-52.5	4.0	4.9	MPTP abs DR=9.6*;MPTP cs DR=26.4*
C=CCOC(=O)N1CCN(C(=O)c2ccc3c(c2)nc(C)n3C2CCCC2)CC1	3.1	·	·	·	1.3	·	·
O=C1CSC(=S)N1/N=C/c1cc(Br)c(O)c(Br)c1	·	-0.9	83.2*	3.0	·	-0.1	66.1*
COc1ccc(-c2nn(-c3ccccc3)cc2/C=N/N=C(N)N)cc1OC	2.0	3.0	89.4*	-7.8	-1.2	-0.7	-30.7
CCS(=O)(=O)N1CCC(C(=O)NCCCN2CCC(Cc3ccccc3)CC2)CC1	1.0	-1.2	1.4	·	-0.7	-0.2	·
CCOC(=O)c1c(NC(=O)CSc2nnc(-c3ccc(Cl)cc3)o2)sc2c1CCC2	-12.3	0.6	7.4	·	-5.5	-0.1	·
CC(=O)c1ccc(N2CCN(c3ccccc3O)CC2)c([N+](=O)[O-])c1	8.5	1.6	84.7*	8.6	2.4	1.0	81.3*
Cc1ccc(NC(=S)NCc2ccccc2)cc1S(=O)(=O)N1CCCCC1	16.0	3.2	75.1*	-22.7	7.5	0.4	75.2*
C/C(=N\Nc1cccc([N+](=O)[O-])c1)c1cc(F)ccc1O	10.9	2.4	85.4*	16.5	2.9	0.4	65.4*
COC(=O)[C@]12C[C@H](CC(=O)NCc3ccc(C)o3)C(=O)N(Cc3cccc4ccccc34)C1=C[C@H](C1CCCC1)O[C@@H]2C	19.1	·	·	·	5.5	·	·
O=C(Nc1ccccc1)N(CCCN1CCOCC1)Cc1ccccc1F	-9.6	-0.6	2.2	·	-2.2	0.3	·
COc1ccccc1NS(=O)(=O)c1cccc(NC(=O)Nc2ccccc2)c1	19.6	3.6	82.0*	-34.0	5.0	0.9	86.2*
CC(C)(C)c1ccc(OCC(=O)Nc2ccncc2)c(Br)c1	18.6	1.2	108.3*	-6.2	2.6	0.0	87.5*
O=C1c2cccc(OCc3ccc(F)cc3)c2CCN1Cc1ccc(F)cc1	19.3	-3.9	79.4*	-9.9	6.5	1.5	83.2*
CN(C(=O)c1cccc(NC(=O)Cc2ccc(NC(=O)C3CCCN(S(=O)(=O)c4cccc([N+](=O)[O-])c4)C3)cc2)c1)C1CCCC1 (stereo unspecified)	17.9	-1.8	1.1	·	4.8	0.0	·
CC(C)(C)[C@@H]1/C(=C/C2CC2)N2C(=O)C[C@@H](c3ccccc3)N=C2N1Cc1ccc2c(c1)OCO2	4.8	·	·	·	-1.8	·	·
